In ChEMBL document CHEMBL1131807, “Synthesis and in vitro evaluation of novel highly potent coumarin inhibitors of gyrase B” (1999) one finds MIC data, which are given here for 16 compounds.

Each structure is given as a SMILES string. Values after ≈ are worked out from the molar mass of the structure shown. Where only a bound is given, the exact number is not on record here.

What all share (format): functional
Test [1] deals with Enterococcus faecium. In words: Antibacterial activity against vancomycin, teicoplanin and erythromycin resistant Enterococcus faecium 02D31P2 strain. The procedure, abridged: (§1)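 MIC in µg/mL by twofold broth microdilution, read after 24 h incubation. Resistance phenotypes of the strains are as listed for each strain (ofloxacin, oxacillin, erythromycin, teicoplanin, vancomycin).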

The subject of test [2] is Staphylococcus epidermidis. In words: Antibacterial activity against oxacillin and teicoplanin resistant Staphylococcus epidermidis 012GO39 strain. The procedure, abridged: as §1
For test [3], the system named is Streptococcus pyogenes. Nature of the test: Antibacterial activity against Streptococcus pyogenes 02A1UC1 strain. The method, boiled down:
(§2)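 MIC measured by twofold serial dilution in broth microdilution format and read after 24 hours of incubation. The resistance phenotype of each strain (ofloxacin, oxacillin, erythromycin, novobiocin, teicoplanin or vancomycin) was recorded alongside.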

In test [4] the test system is Staphylococcus aureus. Nature of the test: Antibacterial activity against ofloxacin, oxacillin and erythromycin resistant Staphylococcus aureus strain 011GO76. The procedure, abridged:
as §1

For test [5], the system named is Staphylococcus aureus. Nature of the test: Antibacterial activity against Staphylococcus aureus 011HT3 strain. The method, boiled down:
as §2

In test [6] the test system is Staphylococcus aureus. Nature of the test: Antibacterial activity against Staphylococcus aureus novobiocin resistant strain 011HT1. The procedure, abridged: as §2
Test [7] relates to Streptococcus pyogenes. Nature of the test: Compound was evaluated for antibacterial activity, against Streptococcus pyogenes 02A1UC1 strain. The procedure, abridged:
as §2

Test [8] relates to Staphylococcus epidermidis. In words: Compound was evaluated for antibacterial activity, against oxacillin and teicoplanin resistant Staphylococcus epidermidis 012GO39 strain. The procedure, abridged:
as §1

Consider `CCOC(=O)c1c(O)oc2c(C)c(O[C@@H]3OC(C)(C)[C@H](OC)[C@@H](OC(=O)c4ccc(C)[nH]4)[C@H]3O)ccc2c1=O`, for which the minimal inhibitory concentration (MIC) is 5 µg/mL (≈ 9.17 µM) in test [1]; 0.15 µg/mL (≈ 0.275 µM) in test [2]; 0.3 µg/mL (≈ 0.55 µM) in test [3]; 2.5 µg/mL (≈ 4.58 µM) in test [4]; 0.3 µg/mL (≈ 0.55 µM) in test [5]; above 20 µg/mL in test [6].

For the compound `CO[C@@H]1[C@@H](OC(=O)c2ccc(C)[nH]2)[C@@H](O)[C@H](Oc2ccc3c(O)c(/C(C)=N/OCCSc4ncc[nH]4)c(=O)oc3c2C)OC1(C)C`, the MIC in test [1] is 10 µg/mL (≈ 15.2 µM); in test [2] it was 0.3 µg/mL (≈ 0.457 µM); in test [3] it was 0.3 µg/mL (≈ 0.457 µM); in test [4], 0.3 µg/mL (≈ 0.457 µM); in test [5], 0.3 µg/mL (≈ 0.457 µM); in test [6], 40 µg/mL (≈ 60.9 µM).

On to `CO[C@@H]1[C@@H](OC(=O)c2ccc(C)[nH]2)[C@@H](O)[C@H](Oc2ccc3c(O)c(C(=O)Nc4ccccc4)c(=O)oc3c2C)OC1(C)C`, for which the MIC in test [1] was above 40 µg/mL; in test [2] it was below 0.04 µg/mL; in test [3], 0.6 µg/mL (≈ 1.01 µM); in test [4] it was 0.08 µg/mL (≈ 0.135 µM); in test [5] it was below 0.04 µg/mL; in test [6], 1.2 µg/mL (≈ 2.02 µM).

Consider `CO[C@@H]1[C@@H](OC(=O)c2ccc(C)[nH]2)[C@@H](O)[C@H](Oc2ccc3c(O)c(C(=O)OCC(C)C)c(=O)oc3c2C)OC1(C)C`, for which the MIC in test [1] stood at 5 µg/mL (≈ 8.72 µM); in test [2] it was 0.08 µg/mL (≈ 0.139 µM); in test [4], 2.5 µg/mL (≈ 4.36 µM); in test [5] it was 0.08 µg/mL (≈ 0.139 µM); in test [6], 10 µg/mL (≈ 17.4 µM).

As for `CO[C@@H]1[C@@H](OC(=O)c2ccc(C)[nH]2)[C@@H](O)[C@H](Oc2ccc3c(O)c(C(C)=O)c(=O)oc3c2C)OC1(C)C`, the minimal inhibitory concentration (MIC) in test [1] is 2.5 µg/mL (≈ 4.85 µM); in test [2] it was 0.08 µg/mL (≈ 0.155 µM); in test [3], 0.15 µg/mL (≈ 0.291 µM); in test [4] it was 0.15 µg/mL (≈ 0.291 µM); in test [5], below 0.04 µg/mL; in test [6], 5 µg/mL (≈ 9.7 µM).

As for `CCOC(=O)/C(=N\OC)c1c(O)oc2c(C)c(O[C@@H]3OC(C)(C)[C@H](OC)[C@@H](OC(=O)c4ccc(C)[nH]4)[C@H]3O)ccc2c1=O`, the MIC in test [1] was 5 µg/mL (≈ 8.3 µM); in test [3], 0.15 µg/mL (≈ 0.249 µM); in test [5], below 0.04 µg/mL; in test [6], 10 µg/mL (≈ 16.6 µM).

Regarding `CCOCC(=O)c1c(O)oc2c(C)c(O[C@@H]3OC(C)(C)[C@H](OC)[C@@H](OC(=O)c4ccc(C)[nH]4)[C@H]3O)ccc2c1=O`, the MIC in test [1] is 5 µg/mL (≈ 8.94 µM); in test [2] it was 0.08 µg/mL (≈ 0.143 µM); in test [3] it was 0.3 µg/mL (≈ 0.536 µM); in test [4], 0.08 µg/mL (≈ 0.143 µM); in test [5], below 0.04 µg/mL; in test [6], 20 µg/mL (≈ 35.7 µM).

Turning to `CO/N=C(\C)c1c(O)oc2c(C)c(O[C@@H]3OC(C)(C)[C@H](OC)[C@@H](OC(=O)c4ccc(C)[nH]4)[C@H]3O)ccc2c1=O`, the MIC in test [1] is 10 µg/mL (≈ 18.4 µM); in test [2] it was 0.6 µg/mL (≈ 1.1 µM); in test [3] it was 0.3 µg/mL (≈ 0.551 µM); in test [4], 5 µg/mL (≈ 9.18 µM); in test [5], 0.15 µg/mL (≈ 0.275 µM); in test [6], 40 µg/mL (≈ 73.5 µM).

On to `CO[C@@H]1[C@@H](OC(=O)c2ccc(C)[nH]2)[C@@H](O)[C@H](Oc2ccc3c(O)c(C(=O)NCCN(C)C)c(=O)oc3c2C)OC1(C)C`, for which the MIC in test [1] was determined as 10 µg/mL (≈ 17 µM); in test [3], 1.2 µg/mL (≈ 2.04 µM); in test [4], 0.3 µg/mL (≈ 0.511 µM); in test [5] it was 0.15 µg/mL (≈ 0.255 µM); in test [6], 20 µg/mL (≈ 34 µM).

Turning to `CO[C@@H]1[C@@H](OC(=O)c2ccc(C)[nH]2)[C@@H](O)[C@H](Oc2ccc3c(O)c(C(N)=O)c(=O)oc3c2C)OC1(C)C`, the MIC was 2.5 µg/mL (≈ 4.84 µM) in test [1], 0.15 µg/mL (≈ 0.29 µM) in test [3], below 0.04 µg/mL in test [5] and 2.5 µg/mL (≈ 4.84 µM) in test [6].

`COC1[C@@H](OC(N)=O)[C@@H](O)[C@H](Oc2ccc3c(O)c(NC(=O)c4ccc(O)c(CC=C(C)C)c4)c(=O)oc3c2C)OC1(C)C` (single isomer, unassigned) [NOVOBIOCIN]: the MIC is 0.15 µg/mL (≈ 0.245 µM) in test [7]; 0.3 µg/mL (≈ 0.49 µM) in test [1]; 0.08 µg/mL (≈ 0.131 µM) in test [8]; below 0.04 µg/mL in test [5]; 20 µg/mL (≈ 32.6 µM) in test [6].

Turning to `CO[C@@H]1[C@@H](OC(=O)c2ccc(C)[nH]2)[C@@H](O)[C@H](Oc2ccc3c(O)c(/C(C)=N/OCCN4CCOCC4)c(=O)oc3c2C)OC1(C)C`, the MIC was determined as 10 µg/mL (≈ 15.5 µM) in test [1]; 0.3 µg/mL (≈ 0.466 µM) in test [2]; 1.2 µg/mL (≈ 1.86 µM) in test [3]; 0.3 µg/mL (≈ 0.466 µM) in test [4]; 0.15 µg/mL (≈ 0.233 µM) in test [5]; 40 µg/mL (≈ 62.1 µM) in test [6].

Regarding `CO[C@@H]1[C@@H](OC(=O)c2ccc(C)[nH]2)[C@@H](O)[C@H](Oc2ccc3c(O)c(C(=O)NCCO)c(=O)oc3c2C)OC1(C)C`, the MIC is 2.5 µg/mL (≈ 4.46 µM) in test [1]; below 0.04 µg/mL in test [2]; 0.15 µg/mL (≈ 0.268 µM) in test [3]; below 0.04 µg/mL in test [5]; 2.5 µg/mL (≈ 4.46 µM) in test [6].

For `CONC(=O)c1c(O)oc2c(C)c(O[C@@H]3OC(C)(C)[C@H](OC)[C@@H](OC(=O)c4ccc(C)[nH]4)[C@H]3O)ccc2c1=O`, the MIC in test [1] was 2.5 µg/mL (≈ 4.57 µM); in test [2], below 0.04 µg/mL; in test [3], 0.15 µg/mL (≈ 0.274 µM); in test [4], 0.08 µg/mL (≈ 0.146 µM); in test [5] it was below 0.04 µg/mL; in test [6] it was 5 µg/mL (≈ 9.15 µM).

For `CO[C@@H]1[C@@H](OC(=O)c2ccc(C)[nH]2)[C@@H](O)[C@H](Oc2ccc3c(O)c(C(=O)CSC)c(=O)oc3c2C)OC1(C)C`, the MIC in test [1] was 5 µg/mL (≈ 8.9 µM); in test [2], 0.08 µg/mL (≈ 0.142 µM); in test [3], 0.3 µg/mL (≈ 0.534 µM); in test [5] it was below 0.04 µg/mL; in test [6], 5 µg/mL (≈ 8.9 µM).

Take `CO[C@@H]1[C@@H](OC(=O)c2ccc(C)[nH]2)[C@@H](O)[C@H](Oc2ccc3c(O)c(NC(=O)c4ccc(O)c(CC=C(C)C)c4)c(=O)oc3c2Cl)OC1(C)C` [CHLOROBIOCIN]: the MIC is below 0.04 µg/mL in test [2]; below 0.04 µg/mL in test [3]; below 0.04 µg/mL in test [4]; below 0.04 µg/mL in test [5]; 0.15 µg/mL (≈ 0.215 µM) in test [6].
